NF-kB neuron act = raises NF-kB expression in human neuronal cells; NF-kB reporter expression; hits give high values; fold change at 12.5 µM; hit rate 1.6% among 190,000; in the data active = fold change above about 3.3
FLuc stim CS = firefly luciferase counter-screen for stimulation assays; AID 1027; ATPlite luciferase biochemical, luminescence, 10 min; 0 = ATP-free wells, 1 = DMSO control; P08659; activation factor at 10 µM; 200,000 tested, under 10 active;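 active = luciferase activation factor, scaled between plate controls, of at least 2 with compound at 10 µM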
Target sequence (P08659 whole entry, looked up): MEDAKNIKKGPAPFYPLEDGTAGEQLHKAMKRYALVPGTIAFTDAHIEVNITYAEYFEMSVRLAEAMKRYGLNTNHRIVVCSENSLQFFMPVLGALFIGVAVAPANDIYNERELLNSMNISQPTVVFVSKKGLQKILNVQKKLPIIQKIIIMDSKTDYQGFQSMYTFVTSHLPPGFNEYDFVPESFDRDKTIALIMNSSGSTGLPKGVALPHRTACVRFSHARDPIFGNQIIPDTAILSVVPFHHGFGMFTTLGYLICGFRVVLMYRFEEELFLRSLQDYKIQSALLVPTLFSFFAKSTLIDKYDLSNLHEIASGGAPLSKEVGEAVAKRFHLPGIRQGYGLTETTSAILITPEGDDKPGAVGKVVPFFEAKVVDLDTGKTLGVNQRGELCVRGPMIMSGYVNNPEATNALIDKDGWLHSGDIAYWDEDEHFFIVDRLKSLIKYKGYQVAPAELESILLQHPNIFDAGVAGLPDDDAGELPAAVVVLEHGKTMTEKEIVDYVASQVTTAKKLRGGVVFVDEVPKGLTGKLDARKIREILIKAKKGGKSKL
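Assay system: Luciferase/luciferin detection reagent, cell-free biochemical luciferase assay / Also added: ATP substrate / Schedule: 10 min at ambient temperature / Measured by: luminescence measurement of luciferase light output / Benchmarks: low control with PBS replacing ATP, high control enzyme plus ATP without compound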
STAT1 activator = activators of IFN-gamma induced STAT1 signaling | activation (% of control), % at 5.5 µM | hit rate 2.6% among 200,000 | AID 932 | NIH 3T3 STAT1-luciferase reporter, luminescence; 100% = IFN-gamma alone, no compound;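 active = activation above the screen-wide mean activation plus 3 SD, cut at about 130% in these data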;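 note: raw ratio to IFN-gamma control signal so 100% means no change and 0% no light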
APP 5'UTR act = APP 5'UTR luciferase reporter activation | AID 1276 | activation, % at 2 µM | hit rate 1% among 190,000 | SH-SY5Y APP 5'UTR luciferase reporter, luminescence; zero percent = DMSO vehicle wells;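 active = activation above a set limit, based on mean plus 3 SD of controls, cut at about 140% in these data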
FLuc inh counter = counter-screen for luciferase assay inhibitors: firefly luciferase inhibition; P08659; ATPLite firefly luciferase biochemical luminescence, 10 min; inhibition, % at 10 µM; hit rate 1.5% among 200,000;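 active = inhibition above about 50% when tested at 10 µM, limit read from the data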
The depositor's hits bear a star. The list is not random: actives were taken first. Their share in the collection is about 4.1%.

SMILES	NF-kB neuron act	FLuc stim CS	STAT1 activator	APP 5'UTR act	FLuc inh counter
Clc1ccc(Br)cc1-c1nc(-c2ccncc2)no1	1.23	1	137.0*	4.5	-1.2
Oc1ccccc1C1Nc2cccc3cccc(c23)N1	0.86	0.4	99.0	10.5	64.3*
CCn1c(NCc2ccco2)nc2c1c(=O)n(C)c(=O)n2C	0.97	1	94.2	4.3	-0.4
CCOc1cccc2c1OC(c1cc(OC)c(OC)c(OC)c1)N1N=C(c3ccc(C)o3)CC21 (stereo unspecified)	0.82	0.5	89.4	137.2*	52.2*
CCOC(=O)C1(Cc2cccc(OC)c2)CCCN(Cc2cc(C(C)C)n[nH]2)C1 (stereo unspecified)	0.89	1	95.9	-7.0	-3.5
CCOC(=O)c1c(NC(=O)c2cccnc2Cl)sc(C(=O)N(C)C)c1C	1.2	1.1	108.9	4.0	-8.9
Cc1ccccc1OCCn1cnc2c(N)ncnc21	1.6	1	129.4*	2.2	1.4
CCOc1cc(NC(=O)c2ccccn2)c(OCC)cc1NC(=O)c1cccc(C)c1	0.92	1	100.4	-19.8	-3.7
Cc1ccc2nc(NC(=S)NC(=O)c3ccco3)sc2c1	1.42	0.1	124.7	163.4*	90.0*
Cc1ccc(C(=O)Nc2cc(Cl)ccc2OC(=O)c2ccc(C)cc2)cc1	4.12*	0.8	95.5	77.5	19.8
c1ccc(-n2nnnc2SCc2cn3ccccc3n2)cc1	1.43	0.9	92.1	-0.3	5.7
CCOc1ccc(OCCn2nnc3ccccc3c2=O)cc1	4.57*	0.9	125.2	44.5	7.1
Nc1nc(-c2ccc(-c3ccccc3)cc2)cs1	7.86*	0.3	140.8*	178.8*	71.7*
COc1ccc(NC(=O)n2nc(OC(=O)c3cccs3)cc2N)cc1	1.29	1	101.8	6.0	-0.1
Cc1cc(C)nc(NS(=O)(=O)c2ccc(NC(=O)c3cc(-c4ccccc4)nc4ccccc34)cc2)n1	0.86	1	99.1	13.0	-1.2
O=c1sc2ccccc2n1COc1ccc(Cl)cc1	1.51	1.1	109.8	14.9	-7.1
O=Nc1ccc(NOC(=O)c2ccc(Br)cc2)cc1	1.07	0.1	98.3	5.3	86.8*
CC1CCC/C(=N\NC(=S)Nc2ccccc2)C1 (stereo unspecified)	0.94	1	105.5	125.5	-3.0
Cn1c(CN2CCCC2)nc2cc(NC(=O)c3ccc(Cl)cc3)ccc21	1.33	0.9	146.1*	37.7	6.3
CC(Nn1cnnc1)c1cc(Cl)ccc1O (stereo unspecified)	1.05	1.1	100.8	-10.1	-6.4
CSc1ccc(/C=N/Nc2cccc(C(=O)O)c2)cc1	18.3*	0.4	40.7	-8.5	57.2*
CC(=O)Nc1c(NC(C)(C)C)c2ccccc2oc1=O	1.06	1	102.9	13.3	-3.0
COc1cccc(C(=O)/C=C/Nc2cc(C)ccc2O)c1	25.4*	0.4	133.9*	1.8	61.6*
CCN(C(=O)c1cc2ccccc2oc1=O)c1ccccc1	4.66*	0.9	124.2	104.9	5.6
COc1ccc(-c2oc3ncn4nc(COc5ccccc5)nc4c3c2-c2ccc(OC)cc2)cc1	1.17	1.1	93.1	-10.3	-6.2
SMILES	NF-kB neuron act	FLuc stim CS	STAT1 activator	APP 5'UTR act	FLuc inh counter
CCOc1cnc(-c2ccc(Cl)cc2)o1	1.21	0.9	139.6*	14.4	11.1
Brc1ccc(-n2c(SCc3nc4ccccc4[nH]3)nnc2-c2ccncc2)cc1	0.83	1	91.6	11.4	-3.4
CCN1CCN(C(=O)c2ccc(-c3nc4ccccc4s3)s2)CC1	4.18*	0.7	129.6*	131.3	34.2
CCCCc1nnc(NC(=O)CSc2nc(=O)cc(N)n2-c2ccccc2)s1	0.78	1.1	97.5	12.9	-8.5
Cc1cc(C)c2cccc(N)c2n1	1.1	1	95.6	16.5	-4.0
O=C(/C=C/c1cccs1)Nc1nc(-c2ccccc2)cs1	1.29	1	114.1	29.1	3.7
O=C1CSC(=S)N1c1cccnc1	1.05	1.1	98.8	27.4	-6.8
O=C1c2ccccc2CN1CCSC(=S)N1CCSCC1	2.8	0.8	134.2*	94.6	23.8
O=C(O)C1CC=CCC1C(=O)Nc1cc(Cl)ccc1Cl (stereo unspecified)	1.11	1	104.4	6.2	-2.8
Cc1cccc(N=Nc2c(C)[nH]n(C(N)=S)c2=O)c1C	1.97	0.9	130.6*	46.9	6.1

High-throughput results from PubChem.
